Bioassay records from PubChem BioAssay.
RGS4 pot: potentiators or activators of RGS4; 0.92% of 310,000 active; AID 463111; HEK293 M3R/inducible RGS4, carbachol calcium flux Fluo4; hits give low values; B-score at 10 µM;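 active = B-score of the integrated calcium signal more than 4 SD below the library mean, with starting fluorescence not abnormally high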;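 note: negative B-score means reduced calcium response which marks RGS4 activation or potentiation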
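Assay system: HEK293 FlpIn-TREx cells, stable M3R, doxycycline-inducible RGS4 / Probe or stimulus: carbachol, ECmax concentration / Times: overnight RGS4 induction, 30 min dye load 37 °C, 20 min compound RT / Signal: kinetic calcium fluorescence imaging with Fluo4-AM dye, 2 µM / Measure: Agonist-evoked peak-minus-minimum fluorescence over baseline, integrated ratio, B score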
MrgX1 antagonist: human MrgX1 receptor antagonism, primary screen | Q96LB2 | MRGX1-HEK293 calcium flux, Fluo-4, BAM8-22 antagonism; hits give low values | B-score at 10 µM | 1.3% of 310,000 active | AID 588676;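 active = calcium-response B-score plate-corrected more than 3 library SD below zero, starting fluorescence within 5 deviations, no agonist response on first addition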;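 note: peak minus trough fluorescence over baseline after final BAM8-22 challenge near maximal dose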
Target sequence (Q96LB2 whole entry, looked up): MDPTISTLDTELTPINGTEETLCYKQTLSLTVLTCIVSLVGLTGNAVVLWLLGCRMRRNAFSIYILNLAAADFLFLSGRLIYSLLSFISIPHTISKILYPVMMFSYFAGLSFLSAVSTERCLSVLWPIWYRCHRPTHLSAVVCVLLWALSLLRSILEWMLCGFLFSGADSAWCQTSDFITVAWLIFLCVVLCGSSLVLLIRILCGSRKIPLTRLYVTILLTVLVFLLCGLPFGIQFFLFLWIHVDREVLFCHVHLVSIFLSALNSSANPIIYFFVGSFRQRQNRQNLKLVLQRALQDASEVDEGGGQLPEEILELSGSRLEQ
RGS4 inh: human RGS4 inhibition; HEK293 M3R/RGS4 inducible, Fluo-4 calcium flux; hits give high values; triggered by carbachol at its EC20; B-score at 10 µM; 0.45% of 310,000 active; AID 463165;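 active = B-score, a plate-corrected calcium signal, over three deviations above library mean, with baseline fluorescence within five deviations of library mean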;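 note: RGS4 expression induced by doxycycline in cells with stable M3 receptor; B-score is computed from the integrated fluorescence ratio over baseline after carbachol; higher B-score means a larger calcium signal and so more RGS4 inhibition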
Target sequence (P49798 whole entry, looked up): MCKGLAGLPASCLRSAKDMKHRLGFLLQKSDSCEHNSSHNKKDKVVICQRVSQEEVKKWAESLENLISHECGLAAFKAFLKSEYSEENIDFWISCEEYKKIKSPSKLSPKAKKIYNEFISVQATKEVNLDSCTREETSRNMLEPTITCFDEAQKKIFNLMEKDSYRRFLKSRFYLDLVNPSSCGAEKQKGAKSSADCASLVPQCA
MrgX1 PAM: human MrgX1 positive allosteric modulation, primary screen; Q96LB2; MrgX1-HEK293, Fluo-4 calcium flux, FDSS; hits give high values; B-score at 10 µM; 0.63% of 310,000 active;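 active = plate-corrected calcium response at least 3 library SD above typical, normal starting fluorescence, not activating the receptor alone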;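 note: compound read alongside a low EC10 to EC30 dose of BAM8-22 agonist; peak minus trough fluorescence over baseline measured at the second addition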
MrgX1 agonist: agonists of human MrgX1 receptor. Q96LB2. MrgX1-HEK293 cells, Fluo-4 calcium fluorescence, agonist mode; hits give high values. B-score at 10 µM. 0.44% of 310,000 active. AID 588627;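 active = calcium response B-score plate-corrected fluorescence ratio at least 3 library SD, with starting fluorescence B-score inside 5 SD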
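Assay system: stable human MrgX1 HEK293 cell line. Quantity: 15,000 cells per well. Schedule: cells plated overnight, dye loaded 0.5 h 37 °C, 0.5 h room temperature. Detection: Fluo-4 NW calcium-flux fluorescence, kinetic read. Read-out basis: peak-minus-minimum fluorescence over baseline, converted to B scores. Control set: positive and negative control wells on each plate.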
MrgX1 allo conf: human MrgX1 positive allosteric modulation, re-confirmation; MrgX1-HEK293, Fluo-4 calcium fluorescence, FDSS; activation (ratio percentage), % at 10 µM; AID 602413; 13% of 1,200 active; shares compounds with MrgX1 PAM;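 active = ratio at least 3 SD above the weak peptide control, stable starting fluorescence, no direct agonism earlier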;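 note: compound followed by low BAM8-22 agonist challenge near EC20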
HEK293 Ca flux: activity in parental HEK293 cells lacking MrgX1 | shares compounds with MrgX1 antagonist | Fluo-4 calcium fluorescence, FDSS | fluorescence ratio F(max-min)/F0 at 10 µM | 2% of 4,000 active | AID 624111;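 active = duplicate-averaged calcium fluorescence ratio at least three times the standard deviation of buffer wells, a nonspecific response in parental cells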
HEK293 Ca counter: activity in parental HEK293 cells without MrgX1; shares compounds with MrgX1 antagonist; parental HEK293 calcium flux, Fluo-4 fluorescence ratio; hits give high values; fluorescence ratio F(max-min)/F0 at 10 µM; 0.4% of 4,000 active; AID 624114;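 active = calcium fluorescence ratio, averaged over duplicates, at least 3 SD of the buffer-well ratio, meaning a nonspecific response in receptor-free cells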;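 note: untransfected parental HEK293 lacking MrgX1 used as counterscreen for MrgX1 allosteric activators; fluorescence change taken during the second addition on a kinetic imager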
HEK293 Ca cntr2: counter-screen for MrgX1 activators: effect in parental HEK293 cells; shares compounds with MrgX1 antagonist; Fluo-4 calcium fluorescence (FDSS); hits give high values; fluorescence ratio F(max-min)/F0 at 10 µM; 8.7% of 4,000 active; AID 624115;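 active = calcium fluorescence ratio at least three times the spread of buffer wells, meaning a non-specific response in parental cells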
Of the large screens only hits and unclear results are named; the others gave an inactive call (follow-up assays come after a bar, where shown). In the library only some 3.5% were active in any assay of this set; here they are far more common.

Cn1c(=NC(=O)C2CC2)sc2cccc(F)c21	MrgX1 PAM 11 | MrgX1 allo conf inactive | HEK293 Ca flux inactive | HEK293 Ca counter inactive | HEK293 Ca cntr2 inactive
CC(/C=N/NC(=O)Cn1cnc2ccccc21)=C\c1ccccc1	none
Cn1c(-c2cccc([N+](=O)[O-])c2)cnc1NCc1cccc([N+](=O)[O-])c1	none
CC(C)CN(C(=O)c1cccs1)C1CCS(=O)(=O)C1 (centres undefined)	none (no result: MrgX1 antagonist, MrgX1 PAM, MrgX1 agonist)
CCCNC(=O)OCC12CC3CC(CC(C3)C1)C2	MrgX1 PAM 9.66 | MrgX1 allo conf inactive | HEK293 Ca flux inactive | HEK293 Ca counter inactive | HEK293 Ca cntr2 inactive
c1ccc2cc(OCCOCCOc3ccc4ccccc4c3)ccc2c1	MrgX1 PAM 13 | MrgX1 allo conf inactive | HEK293 Ca flux inactive | HEK293 Ca counter inactive | HEK293 Ca cntr2 inactive
Cc1cc(-n2c(C)cc(C(=O)CCl)c2C)no1	MrgX1 PAM 10.1 | MrgX1 allo conf inactive | HEK293 Ca flux inactive | HEK293 Ca counter inactive | HEK293 Ca cntr2 inactive
O=C(c1ccc(Cl)cc1)C1CCCN(Cc2cccn2-c2cccnc2)C1 (centres undefined)	MrgX1 PAM 7.5 | MrgX1 allo conf inactive | HEK293 Ca flux inactive | HEK293 Ca counter inactive | HEK293 Ca cntr2 inactive
CCCCOC(=O)C(NC(=O)c1ccccc1)=C(C)C	none
O=C(O)c1cc2c([nH]c1=O)CCCC2	none
COc1ccccc1N1CCN(C2=Nc3cccc4cccc2c34)CC1	RGS4 pot -7, MrgX1 PAM 8.9 | MrgX1 allo conf inactive | HEK293 Ca flux inactive | HEK293 Ca counter inactive | HEK293 Ca cntr2 inactive
C=CCNc1nc(SCC=C)nc2ccsc12	MrgX1 PAM 7.4 | MrgX1 allo conf inactive | HEK293 Ca flux inactive | HEK293 Ca counter inactive | HEK293 Ca cntr2 inactive
CS(=O)(=O)c1ccc2nc(NC(=O)c3ccco3)sc2c1	MrgX1 PAM 9.02 | MrgX1 allo conf inactive | HEK293 Ca flux inactive | HEK293 Ca counter inactive | HEK293 Ca cntr2 inactive
Cc1ccc2nc(SC(C)C(=O)N3CCOCC3)[nH]c2c1 (centres undefined)	MrgX1 PAM 7.28 | MrgX1 allo conf inactive | HEK293 Ca flux inactive | HEK293 Ca counter inactive | HEK293 Ca cntr2 inactive
COc1ccc(CC(=O)N2CCC(c3ccccc3)C2)cc1 (centres undefined)	MrgX1 PAM 8 | MrgX1 allo conf inactive | HEK293 Ca flux inactive | HEK293 Ca counter inactive | HEK293 Ca cntr2 inactive
Cc1sc2nc(-c3ccc(Br)cc3)oc(=O)c2c1C	MrgX1 PAM 6.6 | MrgX1 allo conf inactive | HEK293 Ca flux inactive | HEK293 Ca counter inactive | HEK293 Ca cntr2 inactive
NC(=O)C1CCN(C(=O)COCc2cc(-c3ccc4c(c3)OCO4)on2)CC1	MrgX1 PAM 17 | MrgX1 allo conf inactive | HEK293 Ca flux inactive | HEK293 Ca counter inactive | HEK293 Ca cntr2 inactive
N#C/C(=C\c1ccc(OCc2ccc(Br)cc2)cc1)C(=O)Nc1cccc(C(=O)O)c1	none
CCC(C)(C)n1nnnc1C(c1ccccn1)N1CCOCC1 (centres undefined)	none
O=C(c1cccc(C(F)(F)F)c1)C1CCCN(C(=O)CCc2cnccn2)C1 (centres undefined)	none
Brc1ccc2nc(-c3cccs3)c(NCC3CCCO3)n2c1 (centres undefined)	none
CCCc1cc(C(=O)N2CCCC(C(=O)c3cccc4ccccc34)C2)n(C)n1 (centres undefined)	MrgX1 PAM 12.2 | MrgX1 allo conf inactive | HEK293 Ca flux inactive | HEK293 Ca counter inactive | HEK293 Ca cntr2 inactive
Fc1ccccc1NC(=S)N(CCN1CCCCC1)Cc1ccco1	MrgX1 PAM 11 | MrgX1 allo conf inactive | HEK293 Ca flux inactive | HEK293 Ca counter inactive | HEK293 Ca cntr2 inactive
COC(=O)Nc1nn(-c2ccc(OC)cc2)c(=O)c(C#N)c1C	none
COc1ccc(C(=O)C2CCCN(Cc3nc4ccccc4nc3C)C2)cc1OC (centres undefined)	none
CC(/C=C/c1ccc(N(C)C)cc1)=N\N=C(/N)SC1CC(=O)N(c2ccc(C(=O)O)cc2)C1=O (centres undefined)	none
CS(=O)(=O)N(CC(=O)N1CCN(c2ccc(F)cc2)CC1)c1ccc(F)c(Cl)c1	MrgX1 PAM 6.8 | MrgX1 allo conf inactive | HEK293 Ca flux inactive | HEK293 Ca counter inactive | HEK293 Ca cntr2 inactive
O=C(NCc1ccco1)c1cc(-c2ccccc2)on1	none
COC(=O)c1cccc(C(=O)N2CCC(CO)(Cc3ccccc3Cl)CC2)c1	MrgX1 PAM 9.93 | MrgX1 allo conf inactive | HEK293 Ca flux inactive | HEK293 Ca counter inactive | HEK293 Ca cntr2 inactive
Cc1cccc(C)c1NC1=NC(=S)N(c2ccc(C(=O)O)cc2)C12CCCCC2	MrgX1 PAM 7.24 | MrgX1 allo conf inactive | HEK293 Ca flux inactive | HEK293 Ca counter inactive | HEK293 Ca cntr2 inactive
COCc1cc(Sc2ccc(Br)cc2)nc(-c2ccccc2)n1	MrgX1 PAM 8.9 | MrgX1 allo conf inactive | HEK293 Ca flux inactive | HEK293 Ca counter inactive | HEK293 Ca cntr2 inactive
NC(=O)Cn1c(=O)n(CC(=O)N2CCCCC2)c(=O)c2sccc21	none
O=C(c1ccc(C23CC4CC(CC(C4)C2)C3)o1)N1CCOCC1	MrgX1 PAM 11 | MrgX1 allo conf inactive | HEK293 Ca flux inactive | HEK293 Ca counter inactive | HEK293 Ca cntr2 inactive
CN1c2ccccc2Oc2nnc(N3CCN(Cc4ccccc4)CC3)cc21	MrgX1 PAM 11.9 | MrgX1 allo conf inactive | HEK293 Ca flux inactive | HEK293 Ca counter inactive | HEK293 Ca cntr2 inactive
CCC(=O)NC(=S)NNC(=O)c1ccc(OC)cc1	none
CC(=O)N(CCC1(c2ccc(C)cc2)CCOC(C(C)C)C1)Cc1ccco1 (centres undefined)	MrgX1 PAM 10.1 | MrgX1 allo conf inactive | HEK293 Ca flux inactive | HEK293 Ca counter inactive | HEK293 Ca cntr2 inactive
CC(=O)C(C)n1c(CN(C)Cc2ccccc2)nc2c1c(=O)n(C)c(=O)n2C (centres undefined)	none
COc1ccc(S(=O)(=O)n2nc(OC(=O)c3ccccc3Br)cc2N)cc1	MrgX1 PAM 10.3 | MrgX1 allo conf 32.1% | HEK293 Ca flux inactive | HEK293 Ca counter inactive | HEK293 Ca cntr2 inactive
CCOC(=O)Nc1sc2c(c1C#N)CCCC2	none
O=C(N/N=C/c1c[nH]c2ccccc12)c1ccn(Cc2ccc(Cl)cc2Cl)n1	none
CC(C)S(=O)(=O)C1=NSC2=NC(=O)/C(=C\c3ccc(OC(=O)c4ccco4)cc3)C(=N)N21	MrgX1 PAM 34.6 | MrgX1 allo conf inactive | HEK293 Ca flux inactive | HEK293 Ca counter inactive | HEK293 Ca cntr2 inactive
CCN1CCN(C(=O)c2ccccc2NC(=O)c2ccc(Cl)cc2)CC1	none
C=CCn1c(SCC(=O)N2CCc3ccccc3C2)nc2sc(CC)cc2c1=O	none
O=C(O)c1ccccc1SCC(=O)N1CCc2ccccc21	none
